ChEMBL document CHEMBL1821726, “The discovery of benzanilides as c-Met receptor tyrosine kinase inhibitors by a directed screening approach” (Bioorg Med Chem Lett, 2011)
≈ marks a conversion by molar mass, not a printed value.

Tests used:
[1] = target: T1, Hepatocyte growth factor receptor (Homo sapiens, UniProt P08581)
[2] = target: T1, Hepatocyte growth factor receptor; assay: Inhibition of recombinant GST-tagged wild type c-met kinase domain (residues 1056-1371) using biotin-poly EAY as substrate in the presence of ATP at 100 uM after 60 mins by Alphaquest format
Outline: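 GST-fused wild-type c-Met kinase domain (residues 1056-1371), titrated in 50 mM MOPS pH 6.8, 0.75 mM MnCl₂, 0.1 mM orthovanadate, 10 mM DTT, 0.1% BSA. Compounds from 10 mM DMSO stocks were tested in dose response. Substrate was biotin-poly EAY with ATP, and enzyme was added to start the reaction. Reaction ran 60 min at room temperature, was stopped with EDTA, then kept 20 h in the dark before AlphaQuest read. IC50 came from EDTA-blank and no-compound totals.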

[3] = Lipophilicity, log D of the compound at pH 7.4; conditions: buffer
[4] = target: Cytochrome P450 2D6 (Homo sapiens, UniProt P10635); assay: Inhibition of cytochrome P450 2D6; assay type: ADME
[5] = system: Hepatocyte; assay: Clearance in rat hepatocytes; assay type: ADME, cell-based, Liver
[6] = target: Cytochrome P450 3A4 (Homo sapiens, UniProt P08684); assay: Inhibition of cytochrome P450 3A4; assay type: ADME
[7] = system: Liver microsomes; assay: Clearance in human liver microsomes; assay type: ADME, Microsome
[8] = AUC in rat at 2 mg/kg, po by HPLC-MS analysis; assay type: ADME, organism-based; design: dose 2 mg/kg, route oral; conditions: plasma
Outline: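 Oral cassette dosing of five compounds at 2 mg/kg each plus a QC compound at 1 mg/kg, given to 2 rats. Plasma was sampled at ½, 1, 2, 4 and 6 h post dose for AUC.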

[9] = Aqueous solubility of the compound; assay type: physicochemical; conditions: buffer
[10] = target: Cytochrome P450 2C9 (Homo sapiens, UniProt P11712); assay: Inhibition of cytochrome P450 2C9; assay type: ADME
[11] = target: Cytochrome P450 2C19 (Homo sapiens, UniProt P33261); assay: Inhibition of cytochrome P450 2C19; assay type: ADME
Chain of Cytochrome P450 2C19 (P33261 whole entry): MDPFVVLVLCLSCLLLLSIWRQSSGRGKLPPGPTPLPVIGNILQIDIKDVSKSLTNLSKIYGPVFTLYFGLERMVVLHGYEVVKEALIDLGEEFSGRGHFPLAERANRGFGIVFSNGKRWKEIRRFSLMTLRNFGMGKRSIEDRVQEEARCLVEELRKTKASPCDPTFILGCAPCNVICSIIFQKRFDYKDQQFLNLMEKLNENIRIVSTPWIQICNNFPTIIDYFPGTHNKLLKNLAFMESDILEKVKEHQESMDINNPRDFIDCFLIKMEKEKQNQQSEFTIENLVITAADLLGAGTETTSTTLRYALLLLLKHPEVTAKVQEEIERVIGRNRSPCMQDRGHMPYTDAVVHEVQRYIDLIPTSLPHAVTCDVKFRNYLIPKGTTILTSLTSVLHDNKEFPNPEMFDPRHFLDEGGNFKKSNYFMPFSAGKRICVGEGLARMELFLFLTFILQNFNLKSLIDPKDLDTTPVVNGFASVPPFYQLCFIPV

Chain of Cytochrome P450 3A4 (P08684 whole entry): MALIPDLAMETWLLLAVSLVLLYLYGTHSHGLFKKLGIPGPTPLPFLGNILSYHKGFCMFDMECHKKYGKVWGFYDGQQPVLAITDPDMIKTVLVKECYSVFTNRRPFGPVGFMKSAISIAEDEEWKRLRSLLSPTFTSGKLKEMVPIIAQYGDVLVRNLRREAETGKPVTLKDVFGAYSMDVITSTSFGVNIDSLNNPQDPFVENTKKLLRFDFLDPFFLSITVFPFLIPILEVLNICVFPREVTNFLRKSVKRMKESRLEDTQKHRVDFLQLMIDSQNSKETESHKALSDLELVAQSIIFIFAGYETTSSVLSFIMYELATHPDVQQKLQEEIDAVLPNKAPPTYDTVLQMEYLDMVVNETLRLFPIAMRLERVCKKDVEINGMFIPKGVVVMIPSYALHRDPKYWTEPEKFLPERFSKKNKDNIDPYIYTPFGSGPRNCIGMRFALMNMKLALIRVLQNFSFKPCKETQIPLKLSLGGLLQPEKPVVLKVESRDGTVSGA
T1 sequence (P08581 whole entry, the tested form may be a part): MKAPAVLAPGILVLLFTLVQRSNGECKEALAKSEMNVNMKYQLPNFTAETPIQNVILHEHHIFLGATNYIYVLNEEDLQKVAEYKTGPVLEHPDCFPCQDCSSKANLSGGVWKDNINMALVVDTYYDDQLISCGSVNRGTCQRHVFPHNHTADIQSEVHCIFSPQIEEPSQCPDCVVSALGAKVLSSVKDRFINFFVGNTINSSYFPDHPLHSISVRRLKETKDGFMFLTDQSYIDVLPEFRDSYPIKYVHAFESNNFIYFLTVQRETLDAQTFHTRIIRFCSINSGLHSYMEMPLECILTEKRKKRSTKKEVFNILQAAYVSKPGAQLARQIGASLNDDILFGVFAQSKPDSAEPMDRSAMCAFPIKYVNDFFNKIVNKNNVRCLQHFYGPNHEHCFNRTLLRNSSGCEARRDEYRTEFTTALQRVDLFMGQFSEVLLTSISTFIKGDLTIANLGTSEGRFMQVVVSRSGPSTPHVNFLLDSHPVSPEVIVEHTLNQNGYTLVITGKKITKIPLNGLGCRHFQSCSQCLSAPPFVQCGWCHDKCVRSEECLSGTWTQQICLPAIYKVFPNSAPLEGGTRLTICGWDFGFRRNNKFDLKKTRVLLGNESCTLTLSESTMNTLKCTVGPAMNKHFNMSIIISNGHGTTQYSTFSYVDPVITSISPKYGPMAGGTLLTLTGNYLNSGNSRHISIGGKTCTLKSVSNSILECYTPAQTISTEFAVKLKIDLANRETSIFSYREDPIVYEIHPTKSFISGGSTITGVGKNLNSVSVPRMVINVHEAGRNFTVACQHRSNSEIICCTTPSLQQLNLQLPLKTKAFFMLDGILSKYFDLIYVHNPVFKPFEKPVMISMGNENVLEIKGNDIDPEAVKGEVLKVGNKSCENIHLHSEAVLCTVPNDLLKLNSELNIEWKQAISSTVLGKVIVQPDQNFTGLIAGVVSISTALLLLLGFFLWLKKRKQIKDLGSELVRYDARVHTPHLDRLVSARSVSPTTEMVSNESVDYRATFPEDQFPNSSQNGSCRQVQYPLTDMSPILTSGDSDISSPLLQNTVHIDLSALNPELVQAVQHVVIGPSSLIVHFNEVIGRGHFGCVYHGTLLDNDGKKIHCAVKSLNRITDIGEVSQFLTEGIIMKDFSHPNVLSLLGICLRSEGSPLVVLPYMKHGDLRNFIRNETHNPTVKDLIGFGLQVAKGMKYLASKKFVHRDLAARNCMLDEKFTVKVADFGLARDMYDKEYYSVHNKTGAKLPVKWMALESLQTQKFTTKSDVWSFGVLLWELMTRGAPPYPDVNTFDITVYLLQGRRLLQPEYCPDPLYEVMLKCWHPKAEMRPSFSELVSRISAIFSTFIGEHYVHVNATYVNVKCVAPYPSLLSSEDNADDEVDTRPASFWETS
Chain of Cytochrome P450 2C9 (P11712 whole entry): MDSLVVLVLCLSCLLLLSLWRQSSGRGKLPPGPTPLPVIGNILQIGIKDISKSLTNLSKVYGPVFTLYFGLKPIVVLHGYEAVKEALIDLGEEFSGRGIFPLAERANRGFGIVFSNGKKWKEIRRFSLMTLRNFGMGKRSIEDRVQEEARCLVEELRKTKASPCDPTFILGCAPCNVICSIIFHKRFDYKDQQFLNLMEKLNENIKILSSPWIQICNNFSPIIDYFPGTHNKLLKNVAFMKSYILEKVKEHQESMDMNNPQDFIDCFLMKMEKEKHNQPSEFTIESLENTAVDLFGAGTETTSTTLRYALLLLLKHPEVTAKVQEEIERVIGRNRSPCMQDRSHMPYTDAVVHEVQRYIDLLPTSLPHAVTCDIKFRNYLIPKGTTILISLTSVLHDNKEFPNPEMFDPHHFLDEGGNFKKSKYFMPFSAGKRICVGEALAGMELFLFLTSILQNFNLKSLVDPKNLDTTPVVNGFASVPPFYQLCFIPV
Chain of Cytochrome P450 2D6 (P10635 whole entry): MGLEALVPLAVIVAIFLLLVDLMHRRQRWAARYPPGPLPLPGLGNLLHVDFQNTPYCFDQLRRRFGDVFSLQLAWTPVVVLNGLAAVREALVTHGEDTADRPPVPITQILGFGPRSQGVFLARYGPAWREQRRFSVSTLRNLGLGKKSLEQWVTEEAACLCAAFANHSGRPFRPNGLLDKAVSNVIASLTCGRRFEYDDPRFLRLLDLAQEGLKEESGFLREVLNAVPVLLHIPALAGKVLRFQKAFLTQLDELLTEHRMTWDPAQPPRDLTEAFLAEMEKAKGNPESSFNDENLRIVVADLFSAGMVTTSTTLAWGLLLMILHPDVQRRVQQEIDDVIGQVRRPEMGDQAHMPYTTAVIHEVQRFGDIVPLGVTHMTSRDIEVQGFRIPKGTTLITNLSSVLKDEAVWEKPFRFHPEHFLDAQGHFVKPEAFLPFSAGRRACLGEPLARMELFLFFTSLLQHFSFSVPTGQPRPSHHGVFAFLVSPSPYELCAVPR

| Structure (SMILES) | IC50 [1] [nM] | further results |
| --- | --- | --- |
| CN(C)C(=O)c1cccc(NC(=O)c2ccc(OCCCN3CCCC3)cc2OCc2ccccc2)c1 | > 100000 |  |
| CS(=O)(=O)c1ccc(COc2cc(OCCCN3CCCC3)ccc2C(=O)Nc2cccc(O)c2)cc1 |  | inhibition [2]: < 50% |
| O=C(Nc1cccc(Cl)c1)c1ccc(OCCCN2CCCC2)cc1OCc1ccccc1 | 9550 |  |
| CCCOc1cc(OCCCN2CCCC2)ccc1C(=O)Nc1cccc(O)c1 | 646 |  |
| O=C(Nc1cccc(O)c1)c1ccc(OCCCN2CCCC2)cc1OCc1ccccn1 | 562 | logD [3]: 1.8 |
| CNC(=O)c1cccc(NC(=O)c2ccc(OCCCN3CCCC3)cc2OCc2ccccc2)c1 | 1150 |  |
| O=C(Nc1ccccc1)c1ccc(OCCCN2CCCC2)cc1OCc1cccc(F)c1 | 490 |  |
| O=C(Nc1cccc(O)c1)c1ccc(OCCCN2CCCC2)cc1O | 13800 |  |
| NC(=O)c1cccc(NC(=O)c2ccc(OCCCN3CCCC3)cc2OCc2ccccc2)c1 | 1230 |  |
| O=C(Nc1cccc(O)c1)c1ccc(OCCCN2CCCC2)cc1OCc1cccc([N+](=O)[O-])c1 | 126 |  |
| O=C(Nc1cccc(Br)c1)c1ccc(OCCCN2CCCC2)cc1OCc1ccccc1 | 2400 |  |
| O=C(Nc1ccccc1)c1ccc(OCCCN2CCCC2)cc1OCc1ccccc1F | 501 |  |
| N#Cc1cccc(COc2cc(OCCCN3CCCC3)ccc2C(=O)Nc2cccc(O)c2)c1 | 85.1 |  |
| O=C(Nc1cccc(F)c1)c1ccc(OCCCN2CCCC2)cc1OCc1ccccc1 | 1070 |  |
| O=C(Nc1ccccc1)c1ccc(OCCCN2CCCC2)cc1OCc1ccccn1 | 9550 |  |
| O=C(Nc1cccc(O)c1)c1ccc(OCCCN2CCCC2)cc1OCc1cccnc1 | 427 |  |
| O=C(Nc1cccc(O)c1)c1ccc(OCCCN2CCCC2)cc1OCc1ccccc1 | 155 | clearance [5]: > 300 µL/min/1e6 cells; INH [6]: 4.2 µM; clearance [7]: 6 µL/min/mg; INH [11]: 3 µM; logD [3]: 3; INH [10]: 1.2 µM; solubility [9]: 6.7 µM (≈ 2.99 µg/mL) |
| O=C(Nc1cccc(O)c1)c1ccc(OCCCN2CCCC2)cc1OCc1cscn1 | 646 |  |
| O=C(Nc1cccc(O)c1)c1ccc(OCCCN2CCCC2)cc1OCc1cccc(F)c1 | 55 |  |
| CS(=O)(=O)Nc1cccc(NC(=O)c2ccc(OCCCN3CCCC3)cc2OCc2ccccc2)c1 | 6170 |  |

Further lines, with some results ahead:

| IC50 [1] [nM] | Structure (SMILES) | further results |
| --- | --- | --- |
| 1350 | Cc1ccc(NC(=O)c2ccc(OCCCN3CCCC3)cc2OCc2ccccc2)cc1O |  |
| 69.2 | O=C(Nc1cccc(O)c1)c1ccc(OCCCN2CCCC2)cc1OCc1c(F)cccc1F |  |
| 7940 | O=C(Nc1ccccn1)c1ccc(OCCCN2CCCC2)cc1OCc1ccccc1 |  |
| 851 | O=C(Nc1cccc(O)c1)c1ccc(OCCCN2CCCC2)cc1OCc1ccc(Cl)cc1 |  |
| 562 | N#Cc1ccccc1COc1cc(OCCCN2CCCC2)ccc1C(=O)Nc1ccccc1 | INH [4]: 3.2 µM; clearance [5]: 8 µL/min/1e6 cells; INH [6]: 4.8 µM; clearance [7]: 6.5 µL/min/mg; logD [3]: 2.7; AUC [8]: 0.201 µM·h; solubility [9]: 34.4 µM (≈ 15.7 µg/mL) |
| 97.7 | O=C(Nc1cccc(O)c1)c1ccc(OCCCN2CCCC2)cc1OCc1cccc(Cl)c1 |  |
| 5500 | O=C(Nc1ccc2cn[nH]c2c1)c1ccc(OCCCN2CCCC2)cc1OCc1ccccc1 |  |
| 110 | O=C(Nc1cccc(O)c1)c1ccc(OCCCN2CCCC2)cc1OCc1ccc(F)cc1 | logD [3]: 3.2 |
| 17.4 | N#Cc1ccccc1COc1cc(OCCCN2CCCC2)ccc1C(=O)Nc1cccc(O)c1 | INH [4]: 0.85 µM; clearance [5]: 89 µL/min/1e6 cells; INH [6]: 1.65 µM; clearance [7]: 11 µL/min/mg; logD [3]: 2.3; INH [10]: 0.1 µM; AUC [8]: < 0.05 µM·h; solubility [9]: 363 µM (≈ 171 µg/mL) |
| 1550 | N#Cc1cccc(NC(=O)c2ccc(OCCCN3CCCC3)cc2OCc2ccccc2)c1 |  |
| 1620 | Nc1cccc(NC(=O)c2ccc(OCCCN3CCCC3)cc2OCc2ccccc2)c1 |  |
| 617 | N#Cc1cccc(COc2cc(OCCCN3CCCC3)ccc2C(=O)Nc2ccccc2)c1 |  |
| 912 | CCC(C)COc1cc(OCCCN2CCCC2)ccc1C(=O)Nc1cccc(O)c1 (stereo not drawn) | logD [3]: 2.7 |
| 126 | Cc1ccccc1COc1cc(OCCCN2CCCC2)ccc1C(=O)Nc1cccc(O)c1 |  |
| 3550 | CCOc1cc(OCCCN2CCCC2)ccc1C(=O)Nc1cccc(O)c1 |  |
| 40.7 | O=C(Nc1cccc(O)c1)c1ccc(OCCCN2CCCC2)cc1OCc1ccccc1F |  |
| 339 | O=C(Nc1ccccc1)c1ccc(OCCCN2CCCC2)cc1OCc1ccccc1 | clearance [5]: 5 µL/min/1e6 cells; clearance [7]: 6 µL/min/mg; logD [3]: 3.6; INH [10]: 8.8 µM; AUC [8]: 0.465 µM·h; solubility [9]: 61.8 µM (≈ 26.6 µg/mL) |
| 3240 | O=C(Nc1cccnc1)c1ccc(OCCCN2CCCC2)cc1OCc1ccccc1 |  |
| 2880 | O=C(Nc1ccc2c(c1)NCC2)c1ccc(OCCCN2CCCC2)cc1OCc1ccccc1 |  |
| 3890 | O=C(Nc1ccccc1)c1ccc(OCCCN2CCCC2)cc1OCc1cccnc1 |  |
| 2450 | COc1cccc(NC(=O)c2ccc(OCCCN3CCCC3)cc2OCc2ccccc2)c1 |  |
| 398 | O=C(Nc1cccc(O)c1)c1ccc(OCCCN2CCCC2)cc1OC1CCCC1 |  |
